# Screening results: PubChem, several laboratories
# Shown are actives, neighbours in structure and some others; about 2.2% of the full set was active somewhere.
# Diaphorase act – diaphorase activation or chemical reduction counter-screen | Diaphorase/resazurin coupled assay, resorufin fluorescence, 16 min; hits give high values; 1 = vehicle wells, 0 = NADH-free wells | activation factor at 20 µM | 190,000 tested, 0.005% active | AID 1229;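 active = diaphorase activity raised at least twofold by the compound at 20 µM; inactive = activation factor below 2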
#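 Assay system: bacterial diaphorase enzyme (C. kluyveri) / Input: enzyme 0.07 U/mL final / Medium: 50 mM HEPES pH 7.4 with 4.542 mM MgCl2, 0.005% Tween 20 / Doses: single compound dose of 20 µM, 1% DMSO final / Incubation: 16 min enzyme reaction, ambient temperature / Signal: fluorescence, excitation 544 nm and emission 590 nm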
# Diaph inh CS – diaphorase inhibition or chemical oxidation counter-screen | 190,000 tested, 0.69% active | AID 1217 | diaphorase resazurin-to-resorufin fluorescence, NADH, 16 min; bacterial (C. kluyveri) enzyme, not human | inhibition, % at 20 µM;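 active = primary screen inhibition at 20 µM above a set limit, cut at about 50% in these data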;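 also: plate controls were DMSO with full reaction for no effect and wells lacking NADH for full effect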
#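 controls = No-NADH positive control and DMSO neutral control | system = Clostridium kluyveri diaphorase enzyme | timing = reaction incubation of 16 min at room temperature | signal = resorufin fluorescence 544/590 nm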
# G6PDH CS – inhibits Leuconostoc G6PDH, flagging false hits in G6PDH-based assays; Purified L. mesenteroides G6PDH, diaphorase/resazurin coupled fluorescence, 45 min; inhibition, % at 5 µM; 200,000 tested, 0.12% active; in the data active = inhibition above about 50%
# ROMK primary – human ROMK K+ channel modulation, primary screen; P48048; Tet-inducible ROMK, thallium flux fluorescence; actives lie on both sides; B-score at 10 µM; 130,000 tested, 2% active; AID 1918;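 active = signal ratio slope over the read window, or its plate-corrected B-score, at least 3 SD from the plate mean, either direction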;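 also: B-score of the F/F0 ratio slope over 7 to 12 s after thallium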
# Target sequence (P48048 whole entry, looked up): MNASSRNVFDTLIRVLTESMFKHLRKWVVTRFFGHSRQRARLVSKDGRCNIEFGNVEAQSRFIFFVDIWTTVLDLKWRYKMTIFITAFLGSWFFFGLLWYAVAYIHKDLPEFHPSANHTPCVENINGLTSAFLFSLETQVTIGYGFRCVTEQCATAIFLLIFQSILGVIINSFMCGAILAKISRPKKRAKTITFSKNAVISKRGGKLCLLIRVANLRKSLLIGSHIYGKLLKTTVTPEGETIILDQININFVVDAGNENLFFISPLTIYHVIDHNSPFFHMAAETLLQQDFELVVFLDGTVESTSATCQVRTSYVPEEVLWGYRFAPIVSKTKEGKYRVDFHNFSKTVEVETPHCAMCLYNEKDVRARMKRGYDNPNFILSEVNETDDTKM
# PMI act hi M6P – PMI (human) activation, high substrate. P34949. coupled PMI enzyme assay, resazurin fluorescence, 20 min; hits give high values; 1 = untreated enzyme, 0 = substrate-free blank. activation factor at 20 µM. 190,000 tested, 0.34% active. AID 1216;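 active = activation factor of 2 or more at 20 µM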
#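 Test system: human phosphomannose isomerase with PGI, G6PDH, diaphorase coupling enzymes / Doses: 20 µM compound, 1% DMSO / Times: enzyme reaction with compound 20 min at room temperature / Measured by: Diaphorase-driven resazurin-to-resorufin fluorescence, excitation 544, emission 590 nm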
# PMI activator – activators of human phosphomannose isomerase; P34949; purified human PMI, coupled resazurin fluorescence, 20 min; hits give high values; 1 = vehicle control, 0 substrate-free wells; activation factor at 20 µM; 190,000 tested, 0.005% active; AID 1214;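 active = activation factor of 2 or more at 20 µM, relative to plate controls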
# Active calls of the source: *; · = not tested or not shown.
SMILES,Diaphorase act,Diaph inh CS,G6PDH CS,ROMK primary,PMI act hi M6P,PMI activator
COCCNC(=O)/C(C#N)=C/C(C)=C/c1ccccc1,0.9,7,0,·,1.1,1.1
CC1(C)Cc2c(C#N)c(N3CCCC3)nc(-c3ccco3)c2CO1,0.5,55*,0,·,1,1.1
Cc1ccc(N=Nc2c(N)[nH]n3c(=O)cc(-c4ccccc4)nc23)cc1,0.4,62*,-1,-0.44,0.9,0.7
CCCC(=O)Nc1nc(-c2ccccc2)c(CC)s1,0.8,22,14,0.63,1,1
CNC(=O)CS(=O)CC(=O)Nc1cc(OC(C)C)c(Cl)cc1Cl (centres undefined),0.9,8,7,-0.33,1,0.9
Cc1ccc(C2C3=C(CC(C)(C)CC3=O)OC3=C2C(=O)CC(C)(C)C3)cc1,0.9,9,3,-0.041,1,0.9
FC(F)(F)c1ccc(C2Nc3cccc4cccc(c34)N2)cc1,0.9,14,6,1.3,0.8,1.3
CCOC(=O)C1=C(O)/C(=C/c2ccc(OCC(=O)O)c(OCC)c2)SC1=Nc1ccc(C)cc1,0.4,62*,15,0.55,0.9,1
c1coc(C2Nc3cccc4cccc(c34)N2)c1,0.3,70*,21,-1,1.3,0.9
Cc1c(N=Nc2c(-c3ccc([N+](=O)[O-])cc3)[nH]n(C(N)=S)c2=O)cccc1[N+](=O)[O-],0.5,54*,6,-1.7,1,1
Cc1ccc(-c2c3c(nc4sc(C(N)=O)c(N)c24)CCCC3)o1,0.7,31,10,-0.79,1.4,1.4
CN1CCc2c(c3ccccc3n2Cc2ccccc2)C1,1.1,-6,5,·,1.1,1.2
O=c1c2c([N+](=O)[O-])cc([N+](=O)[O-])cc2sn1-c1ccc(Br)cc1,0.3,67*,-4,-0.66,0,-0.1
CC(C)CC(NC(=O)CC12CC3CC(CC(C3)C1)C2)C(=O)NC1=NCCS1 (centres undefined),0.8,15,9,0.018,0.9,0.8
CCOCCCNS(=O)(=O)c1ccc(NC(=O)Cc2c(F)cccc2Cl)cc1,1.1,-8,1,0.0041,1,1
Nc1ccc2nc(SCc3ccccc3F)sc2c1,·,·,·,0.005,·,·
Cc1ccc(N(CCC#N)C(=O)CN2C(=O)NC(Cc3ccccc3)C2=O)cc1 (centres undefined),0.9,13,3,0.21,0.9,1
CN1CCC(N(C)C(=O)CCc2nc3ccccc3n2-c2ccccc2)CC1,0.3,74*,3,0.057,0.8,1
CC(=O)OCCNc1cc(SC(C)C)c2nonc2c1[N+](=O)[O-],0.5,52*,-2,-1,0.5,0.6
N#CC1=C2SCN(c3ccc(F)cc3)CN2C(=O)CC1c1cccc(F)c1 (centres undefined),0.5,48,42,·,0.9,0.6
O=C1C(=Cc2ccc(Br)o2)C(=O)c2ccccc21,0.4,64*,-16,0.53,0.9,1.2
COC(=O)c1cc(O)c(O)c(O)c1,0.5,50*,22,0.2,0.9,0.7
CC[N+]1(C)CC2CCC(C)(C1)C2(C)C (centres undefined),1,0,4,-1.1,1.2,1.2
CCN(CC)c1nc2c3c(nc4c(c3c1C#N)CC(=O)N4c1ccc(Cl)cc1)NC(C)=N2,0.4,58*,-24,·,0.7,0.7
COc1ccc(N/N=C(/N=Nc2nc(C)cc(=O)[nH]2)c2ccccc2)cc1,1.1,-12,-4,1.2,2.3*,1.8
SMILES,Diaphorase act,Diaph inh CS,G6PDH CS,ROMK primary,PMI act hi M6P,PMI activator
Cc1c(NC2=CC(=O)CCC2)c(=O)n(-c2ccccc2)n1C,1,3,4,-0.91,0.9,1
CCOC(=O)C1=C(O)c2ccccc2C(=O)/C1=C\c1ccc(C)cc1,0.5,49,51*,·,0.9,1.3
O=C(NC1CCCCCCC1)c1c(O)c2ccccc2[nH]c1=O,1.1,-13,11,0.95,1.1,1
COC(=O)c1oc2ccccc2c1NC(=O)/C=C/C(=O)O,1.1,-6,13,0.48,1.1,1.3
O=C(N/N=C/c1oc(O)c2ccccc12)c1ccccc1,1,-2,0,-0.39,2.4*,1.8
CCn1c(SCc2cccc(C)c2)nnc1-c1ccccc1,0.8,16,6,·,0.9,0.9
O=C(Cn1ncc(Cl)c(Cl)c1=O)N1CCN(Cc2ccccc2)CC1,1,-1,3,-1.1,1.2,1.3
O=C1CC(c2ccco2)Sc2nc3ccccc3n21 (centres undefined),0.5,51*,12,1,0.6,0.6
COc1ccc(OC)c(C(Nc2ccccc2)P(=O)(OC(C)C)OC(C)C)c1 (centres undefined),·,·,·,1.2,·,·
COc1ccc(N2CSC3=C(C#N)C(c4cccs4)CC(=O)N3C2)cc1 (centres undefined),0.5,53*,38,·,0.9,1.1
CC(SCc1ccccc1)C(=O)N/N=C/c1cc2c(cc1Br)OCO2 (centres undefined),0.5,51*,14,-1.7,0.8,0.8
CC(C)(C)c1nnc(NC(=S)Nc2ccccc2)s1,0.9,8,7,0.42,0.9,1
O=C(Nc1nnc(-c2ccccc2)o1)c1cc(Cl)sc1Cl,1.1,-13,14,2.3*,1.2,1.2
COc1ccc(Cc2nnc(N/N=C(\C)c3ccccc3)[nH]c2=O)cc1OC,·,·,·,-0.39,·,·
COc1ccc(Nc2ncc(C#N)c(N)n2)c(OC)c1,·,·,·,-1.8,·,·
O=C(/C=C/Nc1ccc([N+](=O)[O-])cc1Br)c1cccc2ccccc12,0.9,13,8,0.028,0.8,0.9
COc1cc(C(=O)NC(=S)N(CCc2ccccc2)CCc2ccccc2)cc(OC)c1OC,0.9,15,14,3.3*,1.2,1
COc1ccc(C2CC(=O)N3CN(c4ccc(C)c(Cl)c4)CSC3=C2C#N)cc1OC (centres undefined),0.4,60*,18,·,1.3,0.9
Cc1ccc(-n2cccc2/C=C2\C(=N)N3N=C(c4ccco4)SC3=NC2=O)cc1,0.4,56*,-2,1.9,1.2,1.1
O=C(CC(C(=O)O)c1c[nH]c2ccccc12)c1ccccc1 (centres undefined),0.2,78*,6,0.095,1,0.9
Fc1ccc(C(c2nnnn2Cc2cccs2)N2CCN(C3CCCCC3)CC2)cc1 (centres undefined),1,3,-2,-5.7*,1,1
CCN1CCc2c(C#N)c(N3CCOCC3)nc(NCc3ccccc3)c2C1,0.8,19,4,-1.7,0.8,0.7
O=[N+]([O-])c1ccc(Cl)c(/C=N/NC(=S)Nc2ccccc2)c1,0.9,7,1,·,1,0.3
